Series [1] concerns the target Serine/threonine-protein kinase pim-1 (Homo sapiens, UniProt P11309). As to the kind of experiment: Inhibition of PIM1 (unknown origin).
Series [2] addresses T1, Inhibitor of nuclear factor kappa-B kinase subunit alpha (Homo sapiens, UniProt O15111).
T1 sequence (O15111 whole entry): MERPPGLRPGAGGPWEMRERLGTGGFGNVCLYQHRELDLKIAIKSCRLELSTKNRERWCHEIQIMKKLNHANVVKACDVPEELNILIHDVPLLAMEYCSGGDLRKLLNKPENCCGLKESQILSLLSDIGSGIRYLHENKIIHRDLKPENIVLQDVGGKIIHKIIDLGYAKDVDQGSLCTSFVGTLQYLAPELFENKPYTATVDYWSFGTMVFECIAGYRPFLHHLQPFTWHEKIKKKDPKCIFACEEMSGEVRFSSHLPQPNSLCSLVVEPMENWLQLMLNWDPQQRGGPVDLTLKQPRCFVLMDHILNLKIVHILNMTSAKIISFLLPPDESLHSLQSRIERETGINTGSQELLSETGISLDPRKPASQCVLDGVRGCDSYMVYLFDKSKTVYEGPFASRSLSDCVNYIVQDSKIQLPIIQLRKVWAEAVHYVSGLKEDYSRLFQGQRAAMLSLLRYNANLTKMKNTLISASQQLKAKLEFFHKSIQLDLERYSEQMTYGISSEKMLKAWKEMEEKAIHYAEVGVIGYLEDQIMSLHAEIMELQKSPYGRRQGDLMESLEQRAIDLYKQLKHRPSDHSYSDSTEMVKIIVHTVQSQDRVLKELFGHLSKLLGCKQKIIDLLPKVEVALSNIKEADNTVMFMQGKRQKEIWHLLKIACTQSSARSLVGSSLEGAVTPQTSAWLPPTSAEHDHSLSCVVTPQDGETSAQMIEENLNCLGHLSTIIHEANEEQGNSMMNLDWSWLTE
Description: Inhibition of recombinant full length human His-tagged IKKalpha expressed in baculovirus expression system using ERLLDDRHDSGLDSMKDEE peptide as substrate measured after 60 mins by ADP-Glo kinase assay. In outline:
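Recombinant human IKKα, peptide substrate 100 µM, enzyme 8 ng/µL, ATP 1 µM in Tris-HCl pH 7.5 buffer with MgCl2, MnCl2, DTT, Na3VO4, BSA; 25°C, 60 min; ADP-Glo luminescence. Ten concentrations 0.005–100 µM; IC50 by nonlinear regression; means ± SD of three independent experiments.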
A general note: ADP-Glo first removes unused ATP, then detects ADP through luciferase.

In series [3] the target is Serine/threonine-protein kinase PAK 1 (Homo sapiens, UniProt Q13153). As to the kind of experiment: Inhibition of PAK1 (unknown origin).
Serine/threonine-protein kinase PAK 1, sequence (Q13153 whole entry): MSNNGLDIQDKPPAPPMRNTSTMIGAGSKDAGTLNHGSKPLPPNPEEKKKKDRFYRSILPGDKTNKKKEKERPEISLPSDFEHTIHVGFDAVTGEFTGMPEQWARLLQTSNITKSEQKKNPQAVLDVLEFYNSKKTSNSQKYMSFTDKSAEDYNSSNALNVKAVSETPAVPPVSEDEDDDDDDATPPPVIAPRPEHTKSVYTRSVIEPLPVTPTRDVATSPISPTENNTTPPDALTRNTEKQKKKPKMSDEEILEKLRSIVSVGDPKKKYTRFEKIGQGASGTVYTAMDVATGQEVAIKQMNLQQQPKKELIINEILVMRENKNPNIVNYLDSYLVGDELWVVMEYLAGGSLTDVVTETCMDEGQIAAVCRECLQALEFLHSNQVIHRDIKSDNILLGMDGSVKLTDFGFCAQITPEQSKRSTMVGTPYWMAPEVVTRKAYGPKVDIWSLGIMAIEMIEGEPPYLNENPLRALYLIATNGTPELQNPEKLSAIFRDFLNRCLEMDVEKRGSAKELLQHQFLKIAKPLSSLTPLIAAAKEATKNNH
Series [4] addresses T2, Inhibitor of nuclear factor kappa-B kinase subunit epsilon (Homo sapiens, UniProt Q14164).
T2 sequence (Q14164 whole entry): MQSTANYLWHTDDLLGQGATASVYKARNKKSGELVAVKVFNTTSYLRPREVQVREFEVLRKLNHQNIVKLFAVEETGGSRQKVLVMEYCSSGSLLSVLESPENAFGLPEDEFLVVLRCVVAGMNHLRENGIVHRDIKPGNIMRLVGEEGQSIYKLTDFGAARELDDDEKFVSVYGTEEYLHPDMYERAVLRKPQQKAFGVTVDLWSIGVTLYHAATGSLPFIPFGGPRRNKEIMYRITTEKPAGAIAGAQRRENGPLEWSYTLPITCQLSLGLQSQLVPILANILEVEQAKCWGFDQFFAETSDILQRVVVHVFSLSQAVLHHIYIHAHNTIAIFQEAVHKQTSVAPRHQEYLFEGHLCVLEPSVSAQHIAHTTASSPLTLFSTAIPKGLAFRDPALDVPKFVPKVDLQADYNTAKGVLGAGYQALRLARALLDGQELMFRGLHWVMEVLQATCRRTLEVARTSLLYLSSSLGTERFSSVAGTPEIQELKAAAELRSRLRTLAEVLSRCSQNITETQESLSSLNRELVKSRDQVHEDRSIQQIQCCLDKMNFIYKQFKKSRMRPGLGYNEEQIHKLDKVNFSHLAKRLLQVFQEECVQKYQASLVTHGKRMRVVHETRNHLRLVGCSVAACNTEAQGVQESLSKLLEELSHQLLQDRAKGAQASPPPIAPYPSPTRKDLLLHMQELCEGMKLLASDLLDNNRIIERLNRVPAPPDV
As to the kind of experiment: Inhibition of recombinant human full-length N-terminal GST-fused/His6-tagged IKKepsilon (M1 to V716 residues) expressed in Sf9 insect cells using ERLLDDRHDSGLDSMKDEE peptide as substrate measured after 60 mins by ADP-Glo kinase assay.

Series [5] concerns the target Hepatocyte growth factor receptor (Homo sapiens, UniProt P08581). As to the kind of experiment: Inhibition of wild-type MET (unknown origin).
Series [6] addresses Mitogen-activated protein kinase kinase kinase 14 (Homo sapiens, UniProt Q99558). Description: Inhibition of recombinant human full-length N-terminal GST-fused/His6-tagged NIK (M1 to P947 residues) expressed in Sf9 insect cells using AKDVDQGSLCTSFVGTLQY peptide as substrate measured after 60 mins by ADP-Glo kinase assay.
The target in series [7] is Tyrosine-protein kinase receptor UFO (Homo sapiens, UniProt P30530). As to the kind of experiment: Inhibition of AXL (unknown origin).
The species named for the next series is Homo sapiens. As to the kind of experiment: Inhibition of NFkappaB activation in human SKBR3 cells at 100 uM after 6 hrs by dual luciferase reporter gene assay relative to control. Format: cell-based. In outline:
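Cells were nucleofected with the pGL4.32 NF-κB-RE firefly luciferase and pGL4.74 TK-Renilla plasmids (3 µg, 10:1 ratio) and cultured for 24 h at 37 °C. Compound (10, 25, 50 or 100 µM) was then added for 6 h. Firefly luminescence was normalised to Renilla from the same sample and expressed as % of vehicle control. Means ± SD of three independent experiments.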

Series [8] has as its target 5'-AMP-activated protein kinase catalytic subunit alpha-1 (Homo sapiens, UniProt Q13131). As to the kind of experiment: Inhibition of AMPK alpha1 (unknown origin) (1 to 550 residues).
The nature of series [9]: Octanol/phosphate buffered saline partition coefficient, log D of the compound at pH 7.4. Format: physicochemical.
The target of series [10] is Dual specificity tyrosine-phosphorylation-regulated kinase 1A (Homo sapiens, UniProt Q13627). As to the kind of experiment: Inhibition of DYRK1A (unknown origin).
The next series addresses SRSF protein kinase 2 (Homo sapiens, UniProt P78362). Description: Inhibition of SRPK2 (unknown origin).
Series [11] is described as follows: Kinetic solubility in phosphate buffered saline at pH 7.4 measured after 60 mins. Format: physicochemical. As to conditions: read-out: Kinetic_solubility.
The target of series [12] is Platelet-derived growth factor receptor alpha (Homo sapiens, UniProt P16234). As to the kind of experiment: Inhibition of wild-type PDGFR-alpha (unknown origin).
Platelet-derived growth factor receptor alpha, sequence (P16234 whole entry): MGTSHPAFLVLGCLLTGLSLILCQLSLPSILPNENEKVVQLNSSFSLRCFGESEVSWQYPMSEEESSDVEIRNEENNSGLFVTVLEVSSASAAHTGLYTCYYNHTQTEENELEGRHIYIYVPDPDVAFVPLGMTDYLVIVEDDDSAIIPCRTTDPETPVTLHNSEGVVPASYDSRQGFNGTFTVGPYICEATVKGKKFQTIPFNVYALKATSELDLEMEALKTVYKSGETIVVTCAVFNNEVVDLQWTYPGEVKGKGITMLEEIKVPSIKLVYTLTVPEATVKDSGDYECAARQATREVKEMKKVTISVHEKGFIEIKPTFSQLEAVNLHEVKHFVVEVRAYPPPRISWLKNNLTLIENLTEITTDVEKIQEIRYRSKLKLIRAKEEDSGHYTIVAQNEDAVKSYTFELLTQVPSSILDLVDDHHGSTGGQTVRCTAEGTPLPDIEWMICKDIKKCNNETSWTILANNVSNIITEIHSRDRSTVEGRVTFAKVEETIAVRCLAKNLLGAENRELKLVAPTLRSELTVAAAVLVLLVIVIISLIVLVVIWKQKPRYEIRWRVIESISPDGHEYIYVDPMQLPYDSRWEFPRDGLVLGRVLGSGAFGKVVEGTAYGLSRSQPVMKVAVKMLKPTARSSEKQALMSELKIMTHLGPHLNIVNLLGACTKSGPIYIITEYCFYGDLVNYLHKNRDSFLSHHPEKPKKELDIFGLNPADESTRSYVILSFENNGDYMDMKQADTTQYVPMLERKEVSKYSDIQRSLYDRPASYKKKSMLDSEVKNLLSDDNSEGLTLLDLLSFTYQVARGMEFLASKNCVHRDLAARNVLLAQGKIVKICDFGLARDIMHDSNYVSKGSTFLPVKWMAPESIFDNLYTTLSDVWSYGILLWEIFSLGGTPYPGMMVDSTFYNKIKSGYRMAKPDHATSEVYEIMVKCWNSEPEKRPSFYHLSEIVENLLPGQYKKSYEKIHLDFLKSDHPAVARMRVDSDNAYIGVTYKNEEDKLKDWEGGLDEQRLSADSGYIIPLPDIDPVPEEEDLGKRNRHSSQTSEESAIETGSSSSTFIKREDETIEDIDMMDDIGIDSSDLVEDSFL
Series [13] is described as follows: Stability in human liver microsomes at 1 uM in absence of NADPH cofactor. Format: ADME, microsome. For orientation: Liver microsomes are a subcellular fraction often used to study metabolism.
The target in series [14] is Serine/threonine-protein kinase Chk2 (Homo sapiens, UniProt O96017). As to the kind of experiment: Inhibition of CHK2 (unknown origin).
Serine/threonine-protein kinase Chk2, sequence (O96017 whole entry): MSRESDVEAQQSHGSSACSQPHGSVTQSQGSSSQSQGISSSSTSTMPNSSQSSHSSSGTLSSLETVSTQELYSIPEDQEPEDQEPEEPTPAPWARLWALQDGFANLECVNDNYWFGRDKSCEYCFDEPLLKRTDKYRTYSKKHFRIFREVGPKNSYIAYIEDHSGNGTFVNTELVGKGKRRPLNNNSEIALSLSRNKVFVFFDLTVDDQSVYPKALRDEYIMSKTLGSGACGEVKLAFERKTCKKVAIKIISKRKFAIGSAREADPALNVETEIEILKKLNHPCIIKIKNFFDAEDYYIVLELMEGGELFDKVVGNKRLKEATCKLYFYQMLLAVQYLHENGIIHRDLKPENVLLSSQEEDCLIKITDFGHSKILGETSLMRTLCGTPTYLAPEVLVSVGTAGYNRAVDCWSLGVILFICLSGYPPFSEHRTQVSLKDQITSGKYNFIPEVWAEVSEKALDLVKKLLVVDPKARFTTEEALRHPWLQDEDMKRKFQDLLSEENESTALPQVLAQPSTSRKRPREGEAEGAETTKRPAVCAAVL
Series [15] deals with Dual specificity mitogen-activated protein kinase kinase 1 (Homo sapiens, UniProt Q02750). Description: Inhibition of wild-type MEK1 (unknown origin).
The target of series [16] is Maternal embryonic leucine zipper kinase (Homo sapiens, UniProt Q14680). Description: Inhibition of MELK (unknown origin).
Series [17] has as its target 3-phosphoinositide-dependent protein kinase 1 (Homo sapiens, UniProt O15530). As to the kind of experiment: Inhibition of PDK1 (unknown origin).

In brackets after ≈: the same amount, converted by molar mass. Some results are limits rather than exact numbers.

One may read the IC50 as the midpoint of a concentration-inhibition curve. Broadly, the inhibition is the drop in the measured response relative to a control, in per cent. A higher inhibition goes with strong suppression. By logD is commonly meant lipophilicity at a set pH, counting ionised and neutral species.

Hepatocyte growth factor receptor, sequence (P08581 whole entry, the tested form may be a part): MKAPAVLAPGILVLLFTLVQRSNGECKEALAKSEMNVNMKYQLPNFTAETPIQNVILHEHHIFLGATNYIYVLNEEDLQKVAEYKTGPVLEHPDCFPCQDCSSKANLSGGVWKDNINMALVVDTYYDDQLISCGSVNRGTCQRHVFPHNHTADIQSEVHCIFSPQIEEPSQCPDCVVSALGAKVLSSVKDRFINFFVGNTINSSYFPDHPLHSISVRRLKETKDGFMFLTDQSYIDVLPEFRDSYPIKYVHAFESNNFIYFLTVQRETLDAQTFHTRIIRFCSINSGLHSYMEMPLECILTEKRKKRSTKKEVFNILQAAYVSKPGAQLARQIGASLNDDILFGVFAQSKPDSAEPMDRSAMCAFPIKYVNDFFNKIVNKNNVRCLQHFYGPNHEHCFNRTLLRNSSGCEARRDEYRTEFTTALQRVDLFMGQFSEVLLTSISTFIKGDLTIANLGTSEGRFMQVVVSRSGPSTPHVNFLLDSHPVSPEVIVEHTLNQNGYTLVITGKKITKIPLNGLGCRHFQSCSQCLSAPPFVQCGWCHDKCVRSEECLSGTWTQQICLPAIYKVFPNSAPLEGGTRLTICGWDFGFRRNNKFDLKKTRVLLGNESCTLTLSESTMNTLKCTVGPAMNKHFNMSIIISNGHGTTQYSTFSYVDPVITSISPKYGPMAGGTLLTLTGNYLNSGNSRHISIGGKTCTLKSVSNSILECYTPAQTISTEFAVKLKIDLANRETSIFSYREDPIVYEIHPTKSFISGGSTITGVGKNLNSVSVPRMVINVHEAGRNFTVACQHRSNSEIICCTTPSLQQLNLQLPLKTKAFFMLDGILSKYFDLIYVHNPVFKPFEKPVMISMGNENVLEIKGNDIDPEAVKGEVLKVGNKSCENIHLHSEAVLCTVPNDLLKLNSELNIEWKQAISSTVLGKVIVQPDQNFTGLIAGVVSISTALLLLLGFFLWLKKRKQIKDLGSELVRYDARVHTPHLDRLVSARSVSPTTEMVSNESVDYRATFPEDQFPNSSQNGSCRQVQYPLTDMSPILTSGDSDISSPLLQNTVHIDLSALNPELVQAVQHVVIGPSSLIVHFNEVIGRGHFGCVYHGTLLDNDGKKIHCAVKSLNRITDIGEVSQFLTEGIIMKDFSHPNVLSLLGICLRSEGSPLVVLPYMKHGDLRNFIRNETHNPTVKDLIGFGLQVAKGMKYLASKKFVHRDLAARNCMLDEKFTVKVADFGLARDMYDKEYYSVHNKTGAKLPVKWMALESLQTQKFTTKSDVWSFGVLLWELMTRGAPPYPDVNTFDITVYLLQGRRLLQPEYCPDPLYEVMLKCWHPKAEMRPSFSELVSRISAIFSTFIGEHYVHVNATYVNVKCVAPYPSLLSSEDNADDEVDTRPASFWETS
5'-AMP-activated protein kinase catalytic subunit alpha-1, sequence (Q13131 whole entry, the tested form may be a part): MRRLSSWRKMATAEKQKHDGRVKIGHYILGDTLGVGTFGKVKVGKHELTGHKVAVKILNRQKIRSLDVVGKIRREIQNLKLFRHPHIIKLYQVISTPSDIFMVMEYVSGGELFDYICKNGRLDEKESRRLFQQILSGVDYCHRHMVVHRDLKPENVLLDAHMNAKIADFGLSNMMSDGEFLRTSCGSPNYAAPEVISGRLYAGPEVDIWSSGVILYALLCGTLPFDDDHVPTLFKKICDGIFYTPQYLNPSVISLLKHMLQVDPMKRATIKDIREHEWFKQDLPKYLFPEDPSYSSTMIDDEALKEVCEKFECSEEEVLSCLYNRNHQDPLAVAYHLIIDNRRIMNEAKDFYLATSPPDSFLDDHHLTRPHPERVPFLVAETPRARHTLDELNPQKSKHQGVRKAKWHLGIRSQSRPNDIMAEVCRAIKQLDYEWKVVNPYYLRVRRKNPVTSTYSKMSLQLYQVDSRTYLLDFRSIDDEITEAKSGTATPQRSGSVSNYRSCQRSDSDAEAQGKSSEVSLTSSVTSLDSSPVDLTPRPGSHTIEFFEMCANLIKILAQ
SRSF protein kinase 2, sequence (P78362 whole entry): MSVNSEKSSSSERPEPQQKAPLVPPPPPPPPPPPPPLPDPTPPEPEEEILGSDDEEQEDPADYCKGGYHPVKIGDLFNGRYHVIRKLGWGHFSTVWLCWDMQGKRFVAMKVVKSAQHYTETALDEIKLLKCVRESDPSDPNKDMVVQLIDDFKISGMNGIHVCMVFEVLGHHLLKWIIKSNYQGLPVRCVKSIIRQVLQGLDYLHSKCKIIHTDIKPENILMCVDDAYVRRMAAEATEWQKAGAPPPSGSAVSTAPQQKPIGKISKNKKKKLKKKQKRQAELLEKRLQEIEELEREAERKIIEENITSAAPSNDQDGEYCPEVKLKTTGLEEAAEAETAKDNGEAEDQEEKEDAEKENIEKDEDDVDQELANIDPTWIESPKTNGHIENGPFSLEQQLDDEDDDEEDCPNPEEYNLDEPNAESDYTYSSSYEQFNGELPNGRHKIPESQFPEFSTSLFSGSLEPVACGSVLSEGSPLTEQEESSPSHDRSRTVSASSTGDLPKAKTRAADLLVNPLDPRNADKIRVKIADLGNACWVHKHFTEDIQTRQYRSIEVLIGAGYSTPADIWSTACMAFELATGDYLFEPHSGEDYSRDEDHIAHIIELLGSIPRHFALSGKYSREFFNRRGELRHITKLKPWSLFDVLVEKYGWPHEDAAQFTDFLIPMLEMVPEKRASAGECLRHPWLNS

Consider `CC(=O)n1nc(C)c(-c2ccc(Cl)c(Cl)c2)c1N`, for which the IC50 in [1] is more than 100 µM; in series [2], more than 100 µM; in [3] it was more than 100 µM; in series [4] it was more than 100 µM; in series [5], more than 100 µM; in series [6] it was 8.4 µM. For the same compound, the IC50 (in series [7]; in series [8]; in series [10]; against SRSF protein kinase 2; in series [12]; in series [14]) was more than 100 µM each time. In addition, the half-maximal inhibitory concentration (IC50) in [15], in series [16] and in [17] was more than 100 µM throughout. Besides, in the series filed under Homo sapiens, the inhibition stood at 3.9%. In series [9], this compound had a logD of 4.09. Moreover, in series [11], the solubility kinetic at 1 h amounted to 12 µM (≈ 3.41 µg/mL). Further, the Stability entry in series [13] is on record as “Unstable”.

Source of the values: ChEMBL document CHEMBL4257503, “N-Acetyl-3-aminopyrazoles block the non-canonical NF-kB cascade by selectively inhibiting NIK” (Medchemcomm, 2018).
